This assay addresses T1, RsTSPO WT (Cereibacter sphaeroides, UniProt Q9RFC8).
T1 sequence (Q9RFC8 1-158): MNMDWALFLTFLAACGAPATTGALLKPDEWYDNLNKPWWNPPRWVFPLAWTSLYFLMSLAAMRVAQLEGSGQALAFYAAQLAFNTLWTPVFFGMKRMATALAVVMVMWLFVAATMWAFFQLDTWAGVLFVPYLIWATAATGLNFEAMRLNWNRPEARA
Put plainly: tryptophan fluorescence quenching titration, Hill fit. Format: binding. The method in brief: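 Purified wild-type Rhodobacter sphaeroides TSPO, 2.5 uM in 20mM Tris pH 8.0, 150mM NaCl, 0.20% DM, 2mM TCEP, titrated at room temperature with increasing amounts of test compound in DMSO. Emission scanned 290–400 nm, excitation 285 nm. Ligand, buffer and solvent absorption/emission controls run. Kd from Hill-equation fit of the quenching curve.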

What is called Kd is the free concentration of one partner at which half of the binding sites on the other are occupied at equilibrium, for simple one-to-one binding. In turn, `Nc1ccccc1C(=O)C[C@H](N)C(=O)O` [Kynurenine] gave a Kd of 172 ± 11 µM.

(Values after publication PMC10330775 (Experimental cell research, 2023).)
